# Reference: ChEMBL document CHEMBL4354843, “Structure-Based Design of a Potent and Selective Covalent Inhibitor for SRC Kinase That Targets a P-Loop Cysteine” (J Med Chem, 2020)
# What was measured:
# [1] = biological target: Serine/threonine-protein kinase LATS2 (Homo sapiens) (UniProt Q9NRM7); assay: Binding affinity to wild-type human partial length LATS2 (Q641 to V1088 residues) expressed in mammalian expression system assessed as residual binding level at 1 uM by Kinomescan method relative to control
# [2] = biological target: Calcium/calmodulin-dependent protein kinase type II subunit delta (Homo sapiens) (UniProt Q13557); assay: Binding affinity to wild-type human partial length CAMK2D (M1 to E329 residues) expressed in bacterial expression system assessed as residual binding level at 1 uM by Kinomescan method relative to control
# [3] = test system: Proto-oncogene tyrosine-protein kinase receptor Ret (Homo sapiens), P07949 [V804M]; assay: Binding affinity to human partial length RET V804M mutant (E713 to D1014 residues) expressed in bacterial expression system assessed as residual binding level at 1 uM by Kinomescan method relative to control
# How it was run: (§1)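 KinomeScan active site-directed competition binding panel (468 kinases), compound tested at 1 μM. Result expressed as remaining kinase signal versus DMSO control (percent of control).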
# [4] = biological target: Dual specificity protein kinase CLK4 (Homo sapiens) (UniProt Q9HAZ1); assay: Binding affinity to wild-type human partial length CLK4 (R135 to K481 residues) expressed in bacterial expression system assessed as residual binding level at 1 uM by Kinomescan method relative to control
# [5] = biological target: Epithelial discoidin domain-containing receptor 1 (Homo sapiens) (UniProt Q08345); assay: Binding affinity to wild-type human partial length DDR1 (R565 to V876 residues) expressed in bacterial expression system assessed as residual binding level at 1 uM by Kinomescan method relative to control
# How it was run: (§2)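 Active-site-directed competition binding panel of 468 kinases (KinomeScan), compound at 1 μM. The read-out is kinase remaining bound, given as a percentage of the DMSO control. […]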
# [6] = test system: Epidermal growth factor receptor (Homo sapiens), P00533 [T790M]; assay: Binding affinity to human partial length EGFR T790M mutant (R669 to G1022 residues) expressed in mammalian expression system assessed as residual binding level at 1 uM by Kinomescan method relative to control; how it was run: as §1
# [7] = biological target: Myosin light chain kinase, smooth muscle (Homo sapiens) (UniProt Q15746); assay: Binding affinity to wild-type human full length MYLK (M854 to E1845 residues) expressed in mammalian expression system assessed as residual binding level at 1 uM by Kinomescan method relative to control
# How it was run: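 Active-site-directed competition binding panel (KinomeScan) covering 468 kinases. Test agent was screened at 1 μM. The read-out is the remaining kinase signal expressed relative to a DMSO control. Scores above 35%, taken as weak binding, were not reported.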
# [8] = biological target: Mitogen-activated protein kinase kinase kinase 10 (Homo sapiens) (UniProt Q02779); assay: Binding affinity to wild-type human partial length MLK2 (V52 to W380 residues) expressed in bacterial expression system assessed as residual binding level at 1 uM by Kinomescan method relative to control
# [9] = biological target: Ephrin type-A receptor 3 (Homo sapiens) (UniProt P29320); assay: Binding affinity to wild-type human partial length EPHA3 (D604 to K889 residues) expressed in bacterial expression system assessed as residual binding level at 1 uM by Kinomescan method relative to control; how it was run: as §2
# [10] = biological target: BMP-2-inducible protein kinase (Homo sapiens) (UniProt Q9NSY1); assay: Binding affinity to wild-type human partial length BIKE (S34 to N329 residues) expressed in bacterial expression system assessed as residual binding level at 1 uM by Kinomescan method relative to control
# How it was run: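 KinomeScan, an active site-directed competition binding panel of 468 kinases. The test compound was at 1 μM. The readout is remaining kinase binding as a percentage of the DMSO control. Scores above 35% were treated as weak binding and not listed.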
# [11] = biological target: Insulin receptor-related protein (Homo sapiens) (UniProt P14616); assay: Binding affinity to wild-type human partial length INSRR (R950 to E1278 residues) expressed in bacterial expression system assessed as residual binding level at 1 uM by Kinomescan method relative to control
# [12] = biological target: Tyrosine-protein kinase ITK/TSK (Homo sapiens) (UniProt Q08881); assay: Binding affinity to wild-type human partial length ITK (R335 to L620 residues) expressed in bacterial expression system assessed as residual binding level at 1 uM by Kinomescan method relative to control
# [13] = biological target: Serine/threonine-protein kinase ICK (Homo sapiens) (UniProt Q9UPZ9); assay: Binding affinity to wild-type human partial length ICK (M1 to P314 residues) expressed in mammalian expression system assessed as residual binding level at 1 uM by Kinomescan method relative to control; how it was run: as §2
# [14] = biological target: Calcium/calmodulin-dependent protein kinase type 1 (Homo sapiens) (UniProt Q14012); assay: Binding affinity to wild-type human full length CAMK1 (M1 to L370 residues) expressed in bacterial expression system assessed as residual binding level at 1 uM by Kinomescan method relative to control
# How it was run: (§3)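 Active-site-directed KinomeScan competition binding panel covering 468 kinases, compound tested at 1 μM. Each readout is the kinase signal remaining with compound, expressed as a percentage of the DMSO control. […]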
# [15] = biological target: Dual specificity tyrosine-phosphorylation-regulated kinase 1A (Homo sapiens) (UniProt Q13627); assay: Binding affinity to wild-type human partial length DYRK1A (H129 to S509 residues) expressed in mammalian expression system assessed as residual binding level at 1 uM by Kinomescan method relative to control
# [16] = test system: Epidermal growth factor receptor (Homo sapiens), P00533 [L858R]; assay: Binding affinity to human partial length EGFR L858R mutant (R669 to V1011 residues) expressed in bacterial expression system assessed as residual binding level at 1 uM by Kinomescan method relative to control; how it was run: as §1
# [17] = biological target: Non-receptor tyrosine-protein kinase TYK2 (Homo sapiens) (UniProt P29597); assay: Binding affinity to wild-type human partial length TYK2 JH2 pseudokinase domain (G556 to D888 residues) expressed in mammalian expression system assessed as residual binding level at 1 uM by Kinomescan method relative to control
# [18] = biological target: Receptor tyrosine-protein kinase erbB-3 (Homo sapiens) (UniProt P21860); assay: Binding affinity to wild-type human partial length ERBB3 (G684 to A987 residues) expressed in mammalian expression system assessed as residual binding level at 1 uM by Kinomescan method relative to control
# [19] = biological target: Calcium/calmodulin-dependent protein kinase type 1D (Homo sapiens) (UniProt Q8IU85); assay: Binding affinity to wild-type human partial length CAMK1D (M1 to K299 residues) expressed in bacterial expression system assessed as residual binding level at 1 uM by Kinomescan method relative to control
# [20] = biological target: Dual specificity tyrosine-phosphorylation-regulated kinase 2 (Homo sapiens) (UniProt Q92630); assay: Binding affinity to wild-type human full length DYRK2 (M1 to S528 residues) expressed in mammalian expression system assessed as residual binding level at 1 uM by Kinomescan method relative to control; how it was run: as §3
# [21] = biological target: Phosphatidylinositol 3-kinase C2 domain-containing subunit gamma (Homo sapiens) (UniProt O75747); assay: Binding affinity to wild-type human partial length PIK3C2G (M1 to I1446 residues) expressed in mammalian expression system assessed as residual binding level at 1 uM by Kinomescan method relative to control
# Calcium/calmodulin-dependent protein kinase type 1D (Homo sapiens), sequence (Q8IU85 whole entry, looked up, the tested form may be a part): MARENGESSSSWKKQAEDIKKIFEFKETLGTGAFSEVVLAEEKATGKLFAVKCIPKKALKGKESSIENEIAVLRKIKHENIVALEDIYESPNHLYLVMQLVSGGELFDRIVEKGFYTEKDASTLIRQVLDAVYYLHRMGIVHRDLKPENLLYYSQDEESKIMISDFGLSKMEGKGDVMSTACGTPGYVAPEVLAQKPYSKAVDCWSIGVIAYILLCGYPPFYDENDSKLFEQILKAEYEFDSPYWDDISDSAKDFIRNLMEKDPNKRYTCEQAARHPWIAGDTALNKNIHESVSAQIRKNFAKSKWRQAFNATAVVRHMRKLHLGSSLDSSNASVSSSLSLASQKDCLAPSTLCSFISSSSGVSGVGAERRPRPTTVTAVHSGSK
# Serine/threonine-protein kinase LATS2 (Homo sapiens), sequence (Q9NRM7 whole entry, the tested form may be a part): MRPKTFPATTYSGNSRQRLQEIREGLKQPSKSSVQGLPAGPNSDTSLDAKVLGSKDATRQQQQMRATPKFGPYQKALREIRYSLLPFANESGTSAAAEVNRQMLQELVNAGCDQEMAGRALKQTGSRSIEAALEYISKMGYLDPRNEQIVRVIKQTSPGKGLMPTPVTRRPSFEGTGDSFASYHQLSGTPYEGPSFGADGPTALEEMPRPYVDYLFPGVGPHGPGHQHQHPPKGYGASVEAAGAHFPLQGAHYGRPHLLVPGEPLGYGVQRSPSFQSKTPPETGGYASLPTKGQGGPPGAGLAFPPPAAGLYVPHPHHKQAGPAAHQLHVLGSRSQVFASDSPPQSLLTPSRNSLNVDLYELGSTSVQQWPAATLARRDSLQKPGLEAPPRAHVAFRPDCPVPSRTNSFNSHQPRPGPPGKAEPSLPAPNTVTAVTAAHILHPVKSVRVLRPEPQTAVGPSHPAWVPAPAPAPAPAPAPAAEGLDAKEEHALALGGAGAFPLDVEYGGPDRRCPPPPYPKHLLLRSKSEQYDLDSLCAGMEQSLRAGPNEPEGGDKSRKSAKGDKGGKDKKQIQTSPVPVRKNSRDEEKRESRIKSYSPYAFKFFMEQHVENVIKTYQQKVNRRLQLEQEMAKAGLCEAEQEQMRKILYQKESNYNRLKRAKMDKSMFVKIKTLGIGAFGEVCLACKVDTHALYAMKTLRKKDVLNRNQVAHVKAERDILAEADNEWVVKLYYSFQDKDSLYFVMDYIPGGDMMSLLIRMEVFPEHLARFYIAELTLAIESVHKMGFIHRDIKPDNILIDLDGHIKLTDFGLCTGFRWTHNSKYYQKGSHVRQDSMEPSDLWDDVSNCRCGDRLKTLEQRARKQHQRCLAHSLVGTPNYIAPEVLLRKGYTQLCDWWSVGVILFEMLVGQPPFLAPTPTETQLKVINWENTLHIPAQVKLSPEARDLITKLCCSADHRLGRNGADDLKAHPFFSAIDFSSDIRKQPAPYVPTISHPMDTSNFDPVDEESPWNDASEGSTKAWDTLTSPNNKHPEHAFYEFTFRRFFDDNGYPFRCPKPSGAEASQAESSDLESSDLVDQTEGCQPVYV
# Calcium/calmodulin-dependent protein kinase type 1 (Homo sapiens), sequence (Q14012 whole entry, looked up, the tested form may be a part): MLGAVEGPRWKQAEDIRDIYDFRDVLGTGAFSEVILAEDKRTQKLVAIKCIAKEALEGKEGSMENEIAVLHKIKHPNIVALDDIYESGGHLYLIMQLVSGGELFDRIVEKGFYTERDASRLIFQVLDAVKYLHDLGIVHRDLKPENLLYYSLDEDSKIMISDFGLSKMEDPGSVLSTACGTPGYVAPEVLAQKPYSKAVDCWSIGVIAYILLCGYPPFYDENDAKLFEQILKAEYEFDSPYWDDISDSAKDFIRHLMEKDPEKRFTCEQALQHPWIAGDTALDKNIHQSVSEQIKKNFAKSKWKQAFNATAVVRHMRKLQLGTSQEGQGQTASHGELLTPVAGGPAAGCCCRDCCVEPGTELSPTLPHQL
# Dual specificity tyrosine-phosphorylation-regulated kinase 2 (Homo sapiens), sequence (Q92630 whole entry, the tested form may be a part): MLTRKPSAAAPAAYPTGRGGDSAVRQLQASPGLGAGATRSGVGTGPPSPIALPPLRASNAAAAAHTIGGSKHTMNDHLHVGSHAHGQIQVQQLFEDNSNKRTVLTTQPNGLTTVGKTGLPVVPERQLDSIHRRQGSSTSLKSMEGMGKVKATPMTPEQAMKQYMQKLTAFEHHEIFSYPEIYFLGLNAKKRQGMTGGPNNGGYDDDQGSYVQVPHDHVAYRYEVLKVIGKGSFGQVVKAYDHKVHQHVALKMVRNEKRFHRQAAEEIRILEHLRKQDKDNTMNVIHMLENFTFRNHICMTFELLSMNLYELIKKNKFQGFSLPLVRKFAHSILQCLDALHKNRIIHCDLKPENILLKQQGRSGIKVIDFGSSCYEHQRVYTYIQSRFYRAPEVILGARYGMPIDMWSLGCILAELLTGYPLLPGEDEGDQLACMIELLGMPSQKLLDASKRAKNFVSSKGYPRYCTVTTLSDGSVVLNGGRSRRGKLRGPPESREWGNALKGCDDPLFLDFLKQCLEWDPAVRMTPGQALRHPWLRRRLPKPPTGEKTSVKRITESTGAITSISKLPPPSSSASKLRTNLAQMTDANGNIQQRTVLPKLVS
# Receptor tyrosine-protein kinase erbB-3 (Homo sapiens), sequence (P21860 whole entry, the tested form may be a part): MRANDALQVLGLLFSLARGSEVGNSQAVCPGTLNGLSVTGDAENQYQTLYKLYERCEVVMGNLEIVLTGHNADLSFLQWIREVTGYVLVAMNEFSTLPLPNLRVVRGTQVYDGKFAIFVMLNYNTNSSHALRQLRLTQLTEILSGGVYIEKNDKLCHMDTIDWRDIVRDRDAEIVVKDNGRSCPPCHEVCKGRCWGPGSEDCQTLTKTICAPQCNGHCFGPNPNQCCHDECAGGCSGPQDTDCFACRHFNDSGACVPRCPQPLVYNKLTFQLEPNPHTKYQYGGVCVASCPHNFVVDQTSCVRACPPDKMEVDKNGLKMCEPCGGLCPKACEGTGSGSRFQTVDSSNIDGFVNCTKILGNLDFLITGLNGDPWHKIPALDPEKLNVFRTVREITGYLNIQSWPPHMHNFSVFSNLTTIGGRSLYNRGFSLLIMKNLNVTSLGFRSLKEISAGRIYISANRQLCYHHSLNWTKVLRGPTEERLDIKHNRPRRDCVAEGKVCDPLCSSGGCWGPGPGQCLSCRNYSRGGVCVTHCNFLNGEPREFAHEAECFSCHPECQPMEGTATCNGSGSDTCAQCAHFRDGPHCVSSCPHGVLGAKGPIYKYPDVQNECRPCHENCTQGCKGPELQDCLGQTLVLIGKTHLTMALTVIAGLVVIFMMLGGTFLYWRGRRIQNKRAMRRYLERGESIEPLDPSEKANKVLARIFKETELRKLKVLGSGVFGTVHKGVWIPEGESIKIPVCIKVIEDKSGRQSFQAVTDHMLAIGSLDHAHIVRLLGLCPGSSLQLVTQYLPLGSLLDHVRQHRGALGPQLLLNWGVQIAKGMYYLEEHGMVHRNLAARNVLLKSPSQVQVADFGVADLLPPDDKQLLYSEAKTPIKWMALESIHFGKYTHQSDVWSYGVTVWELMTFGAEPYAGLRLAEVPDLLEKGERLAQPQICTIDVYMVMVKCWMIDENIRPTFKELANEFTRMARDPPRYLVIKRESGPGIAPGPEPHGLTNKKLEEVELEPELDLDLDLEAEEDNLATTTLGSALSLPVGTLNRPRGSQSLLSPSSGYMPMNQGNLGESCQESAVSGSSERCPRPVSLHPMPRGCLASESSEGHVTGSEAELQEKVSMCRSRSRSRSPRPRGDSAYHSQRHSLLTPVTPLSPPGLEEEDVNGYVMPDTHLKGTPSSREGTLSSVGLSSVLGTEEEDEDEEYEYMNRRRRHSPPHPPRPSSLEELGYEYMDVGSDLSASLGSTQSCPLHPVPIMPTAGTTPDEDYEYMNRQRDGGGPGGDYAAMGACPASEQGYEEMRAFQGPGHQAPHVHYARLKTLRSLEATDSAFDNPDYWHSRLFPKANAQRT
# Tyrosine-protein kinase ITK/TSK (Homo sapiens), sequence (Q08881 whole entry, the tested form may be a part): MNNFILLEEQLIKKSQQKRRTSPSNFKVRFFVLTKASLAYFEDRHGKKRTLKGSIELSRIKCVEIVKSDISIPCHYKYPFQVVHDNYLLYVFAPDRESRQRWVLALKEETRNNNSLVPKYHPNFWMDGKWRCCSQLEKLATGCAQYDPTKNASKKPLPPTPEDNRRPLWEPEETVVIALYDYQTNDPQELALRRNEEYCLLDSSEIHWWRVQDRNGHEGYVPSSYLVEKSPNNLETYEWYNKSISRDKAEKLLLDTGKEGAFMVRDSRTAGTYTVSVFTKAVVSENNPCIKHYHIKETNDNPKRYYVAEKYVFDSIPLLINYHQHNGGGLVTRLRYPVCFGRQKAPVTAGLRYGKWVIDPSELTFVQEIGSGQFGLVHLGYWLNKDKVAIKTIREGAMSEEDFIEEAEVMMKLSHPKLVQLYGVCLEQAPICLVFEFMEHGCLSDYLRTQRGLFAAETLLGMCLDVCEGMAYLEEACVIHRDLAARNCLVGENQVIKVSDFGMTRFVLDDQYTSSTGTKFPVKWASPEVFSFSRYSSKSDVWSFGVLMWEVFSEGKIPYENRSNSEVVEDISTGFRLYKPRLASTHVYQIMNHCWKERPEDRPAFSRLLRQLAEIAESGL
# Calcium/calmodulin-dependent protein kinase type II subunit delta (Homo sapiens), sequence (Q13557 whole entry, the tested form may be a part): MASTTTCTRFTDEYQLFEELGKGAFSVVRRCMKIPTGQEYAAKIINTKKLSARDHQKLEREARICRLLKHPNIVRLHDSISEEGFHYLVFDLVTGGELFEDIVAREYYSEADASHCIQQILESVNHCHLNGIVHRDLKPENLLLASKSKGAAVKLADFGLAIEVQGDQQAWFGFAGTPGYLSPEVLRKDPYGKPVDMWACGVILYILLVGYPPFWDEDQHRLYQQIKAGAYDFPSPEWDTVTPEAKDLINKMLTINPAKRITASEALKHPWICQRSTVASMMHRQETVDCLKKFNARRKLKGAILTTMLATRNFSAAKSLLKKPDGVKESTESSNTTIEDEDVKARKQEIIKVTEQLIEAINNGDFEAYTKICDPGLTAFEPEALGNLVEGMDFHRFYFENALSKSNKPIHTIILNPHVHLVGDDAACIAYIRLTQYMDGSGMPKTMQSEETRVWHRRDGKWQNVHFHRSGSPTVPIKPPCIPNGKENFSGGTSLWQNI
structure (smiles),measurement,setting,value
C=CC(=O)Nc1ccccc1Nc1nc(Nc2ccc(N3CCN(C)CC3)cc2)ncc1C(=O)Nc1c(C)cccc1Cl,Activity,[1],100%
same,Activity,[2],100%
same,Activity,[3],100%
same,Activity,[4],100%
same,Activity,[5],1.1%
same,Activity,[6],100%
same,Activity,[7],100%
same,Activity,[8],100%
same,Activity,[9],68%
same,Activity,[10],94%
same,Activity,[11],100%
same,Activity,[12],100%
same,Activity,[13],96%
same,Activity,[14],100%
same,Activity,[15],100%
same,Activity,[16],62%
same,Activity,[17],100%
same,Activity,[18],89%
same,Activity,[19],100%
same,Activity,[20],89%
same,Activity,[21],100%
